An excerpt weighted towards active compounds, which were near 3.5% of everything screened.
DENV2 CPE: inhibitors of DENV2 cytopathic effect. 1.7% of 350,000 active. DENV2-infected cells, cytopathic effect rescue, plate reader. CPE inhibition, % at 9.99 µM. AID 651640; in the data active = CPE inhibition above about 20%, passing the limit was not always enough; tested in BHK-21 cells;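 also: 0% = median of neutral control wells and 100% = median of positive control wells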
rRNA inh HTS: inhibits bacterial ribosomal RNA function over humanized ribosomes; E. coli WT GFP vs humanized-ribosome RFP mutants, fluorescence, 24 h; stronger effect = lower value; DMSO median 0, no signal -100; GFP signal change (wild-type ribosome), % (concentration not given with the values); 1.6% of 350,000 active; AID 720706;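 active = significant combined selectivity score with lowered wild-type GFP, culture density cut under 30%, mutant RFP and density less affected; inactive = any of these conditions unmet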
HIV Env fusion: blocks HIV Env-driven cell-cell fusion. HeLa-JRFL Env/CEM21 cell fusion, luciferase. inhibition, % at 12.3 µM. 1.1% of 360,000 active;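 active = mean replicate inhibition score of at least 50 and every replicate individually at or above 50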;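 also: 0% = plate neutral controls and 100% = maraviroc near 300 nM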
PGC1a acetyl inh: lowers PGC1a acetylation signal in U2OS cells; AlphaScreen anti-acetyl-lysine; with virally co-expressed GCN5 acetyltransferase; inhibition, % at 15.6 µM; 0.17% of 350,000 active; AID 651687;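 active = every replicate shows inhibition of at least 40%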;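 also: 0% = neutral control wells and 100% = positive control wells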
PglD inh: PglD (C. jejuni) enzyme inhibition. purified PglD enzyme, DTNB colorimetric CoA detection. inhibition, % at 12.5 µM. 0.098% of 360,000 active. AID 602405; in the data active = inhibition above about 16%, passing the limit was not always enough
FN deposition inh: fibronectin deposition inhibition | 0.086% of 350,000 active | AH1F fibroblasts, Alexa488-fibronectin deposition fluorescence, overnight | inhibition, % at 12.6 µM;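 active = mean inhibition across replicates of 30% or more, regardless of how many single replicates reach that level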;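 also: positive control wells lacked labelled fibronectin entirely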
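Material: AH1F fibroblast monolayer depositing Alexa488-labelled fibronectin into matrix | Input: 10000 AH1F cells/well | Medium: DMEM plus 2% serum, read in PBS | Reagent: Alexa488-fibronectin, 24 nM final in well | Compound dosing: One dose per compound, pinned | Schedule: 1 h adhesion, overnight exposure | Measured by: Fluorescence at 485 nm excitation, 525 nm emission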
Numbers without * were called inactive; ? = inconclusive; nt = no result given; [ ] = remark or other dose.

SMILES	DENV2 CPE	rRNA inh HTS	HIV Env fusion	PGC1a acetyl inh	PglD inh	FN deposition inh
CS(=O)(=O)N1CCN(c2ccccc2NC(=S)NC(=O)c2ccco2)CC1	3	-28*	-18	nt	-2	18
C[C@H](CO)N1C[C@H](C)[C@H](CN(C)Cc2ccncc2)Oc2ccc(NS(=O)(=O)c3cccs3)cc2CC1=O	-7	-3	-36[16.7 µM]	-5	-1	nt
COc1cc(/C=C(\NC(C)=O)C(=O)Nc2ccccc2C)ccc1OC(C)=O	21*	3	nt	nt	0	9
O=C(NNC(=O)C1CC1c1ccccc1)Nc1cccc(Cl)c1 (stereo not drawn)	nt	nt	56*	11	4	nt
Cc1ccc(C)c(NS(=O)(=O)c2cc(C(=O)NCc3ccncc3)ccc2C)c1	98*	8	14	4	7	7
CCS(=O)(=O)NCC[C@@H]1CC[C@@H](NS(=O)(=O)c2ccccc2C)[C@H](CO)O1	50*	1	3[16.7 µM]	5	-2	-13
CC(=O)N1[C@H](C(=O)N(C)C)[C@@H](CO)[C@@H]2Cn3c(ccc(-c4ccccc4F)c3=O)[C@@H]21	34*	4	nt	nt	-1	nt
O=C(NC(=S)Nc1ccccc1N1CCCC1)c1ccco1	6	8	-9	0	4	-1
COc1ccc(S(=O)(=O)N(C)C[C@H]2OCCCC[C@@H](C)Oc3ccc(NC(=O)Nc4ccccc4)cc3C(=O)N([C@H](C)CO)C[C@@H]2C)cc1	5	-1	10[16.7 µM]	-12	-1	11
CC(C)N1CCc2c(sc(NC(=O)c3ccc([N+](=O)[O-])o3)c2C(N)=O)C1	-3	-56	106*	nt	-3	18
O=C(CSC(=S)N1CCOCC1)Nc1ncc2c(n1)CC(c1ccco1)CC2=O (stereo not drawn)	30*	1	-2	nt	nt	4
CC(C)C[C@@H]1NC(=O)[C@H](Cc2ccccc2)N(C)C(=O)[C@H](C)NC(=O)c2ccccc2NC(=O)[C@H](Cc2ccc(O)cc2)N(C)C1=O	1	nt	nt	4	1	nt
NCC[C@@H]1CC[C@@H](NC(=O)C2CCCC2)[C@@H](CO)O1	36*	3	4[16.7 µM]	0	1	nt
Cc1cccc(-n2ncc3c2CCCC3NC(=O)c2cccs2)c1C (stereo not drawn)	-4	2	1	nt	nt	nt
C[C@@H]1CN([C@@H](C)CO)C(=O)Cc2cc(NC(=O)C3CC3)ccc2O[C@@H]1CN(C)Cc1ccc(-c2ccccc2)cc1	31*	-1	-51[16.7 µM]	-6	-4	nt
Cc1cc(C(=O)COC(=O)c2ccc(O)cc2)c(C)n1-c1ccccc1F	4	-29*	-47	nt	nt	nt
CC1(C(=O)Nc2ccc3c(c2)OCCO3)CCN1Cc1csc2ccccc12 (stereo not drawn)	-4	-54	25	-25	-7	2
COC(=O)[C@]1(C)N[C@H](CN(C)S(=O)(=O)c2ccc(C(C)(C)C)cc2)[C@@H]2C(=O)N(C)C(=O)[C@@H]21	-7	-25*	-30	nt	-1	-1
Cc1cc(OCC(=O)NC(Cc2ccc(Cl)cc2)C(=O)O)c2c(C)cc(=O)oc2c1 (stereo not drawn)	-2	nt	nt	10	-5	nt
Cc1nc2cc(Cl)c(Cl)cc2n1CCCO	12	-22*	7	6	1	8
Cc1cc(Cl)ccc1NC(=S)N1CCN(C(=O)c2ccco2)CC1	8	-37*	11	-7	1	-1
O=C1CC(C(=O)N(c2ccccc2)C(C(=O)NC2CCCC2)c2ccncc2)CS1 (stereo not drawn)	-1	8	10	5	-14	-15
OC[C@@H]1[C@H](c2ccccc2)C2(CN(Cc3cccnc3)C2)N1Cc1ccncc1	20*	3	nt	-1	nt	0
O=C(COc1ccc(-n2cnnn2)cc1)Nc1ccc(F)c(F)c1	1	9	74*	6	-2	6
C[C@@H]1CCCCO[C@H](CN(C)C(=O)Nc2ccc(C(F)(F)F)cc2)[C@H](C)CN([C@H](C)CO)C(=O)c2cc(NS(=O)(=O)c3ccccc3)ccc2O1	77*	-2	31[16.7 µM]	1	-1	-12
SMILES	DENV2 CPE	rRNA inh HTS	HIV Env fusion	PGC1a acetyl inh	PglD inh	FN deposition inh
O=C(c1ccc(F)cc1)N1CC(=O)N2[C@H](C1)[C@H](c1ccc(-c3ccccc3F)cc1)[C@@H]2CO	26*	5	nt	-2	nt	nt
C[C@@H]1CN([C@H](C)CO)S(=O)(=O)c2ccc(C#CC3(O)CCCC3)cc2O[C@H]1CN(C)C(=O)Cc1ccccc1	-8	-3	-8[16.7 µM]	-3	3	nt
O=C(C1CC1)N1CC[C@H]2[C@H](CO)Nc3ccc(-c4cccc(F)c4)cc3[C@H]21	32*	-6	nt	2	-2	-1
C[C@@H]1CN([C@@H](C)CO)C(=O)c2cc(NS(=O)(=O)c3cccs3)ccc2O[C@@H](C)CCCCO[C@H]1CN(C)C(=O)Nc1ccc(F)cc1	-5	-2	-131[16.7 µM]	-4	-1	nt
CCN(CC)S(=O)(=O)c1cc([N+](=O)[O-])ccc1NNC(=O)Nc1ccc(Cl)c(Cl)c1	nt	nt	97*	nt	5	3
C[C@H](CO)N1C[C@H](C)[C@@H](CN(C)Cc2cncnc2)Oc2ncc(-c3ccc(C#N)cc3)cc2C1=O	?	5	11[16.7 µM]	5	6	-3
C[C@H]1CN([C@@H](C)CO)C(=O)c2cc(NC(=O)Nc3ccc(F)cc3)ccc2O[C@H]1CN(C)S(C)(=O)=O	-2	-1	-8[16.7 µM]	-1	-3	nt
O=C(C[n+]1cc(-c2ccc(Cl)cc2)n2c1CCCCC2)c1ccccc1	0	-51*	-17	nt	nt	-11
Cc1cccc(NS(=O)(=O)c2ccc(-c3ccc(=O)[nH]n3)o2)c1	0	-14	-1	11	-6	-6
Cc1onc(-c2ccccc2)c1NC(=O)Nc1ccc(OC(F)F)cc1	1	-22*	2	0	1	-8
CS/C(=N\S(=O)(=O)c1cccs1)Nc1ccc(F)c(Cl)c1	9	-13	-3	-3	nt	nt
CC(C)CC(=O)Nc1ccc2nn(-c3ccccc3)nc2c1	nt	nt	-96	nt	nt	-3
Cn1nc(C2CC2)cc1NC(=O)C1(C)CCN1C(=O)c1ccccc1CCc1ccccc1 (stereo not drawn)	14	-21	64*	-22	nt	6

Assay outcomes deposited in PubChem by Broad Institute.
